This note sets out measurements from ChEMBL document CHEMBL1133975, “Isoxazolyl, oxazolyl, and thiazolylpropionic acid derivatives as potent alpha(4)beta(1) integrin antagonists” (Bioorg Med Chem Lett, 2001).

In general, IC50 refers to the concentration that gives 50% inhibition.

Experiment [1] deals with T1, Integrin alpha-4/beta-1 (Homo sapiens, UniProt P05556+P13612). The experiment is described as follows: Inhibition of Alpha4-beta1 integrin in Jurkat cells (Not active). In kind it is cell-based. Summed up: (§1)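 Calcein-labelled Jurkat cells were allowed to bind human recombinant sVCAM-1 in the presence of serial dilutions of compound, giving IC50. Values are means ± standard error of the number of independent experiments.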

In experiment [2] the target is T1, Integrin alpha-4/beta-1. The experiment is described as follows: Inhibition of VCAM binding to Alpha4-beta1 integrin of human eosinophil cell. In kind it is protein-complex assay.
The target in experiment [3] is T1, Integrin alpha-4/beta-1. The experiment is described as follows: Inhibition of Alpha4-beta1 integrin in Jurkat cells. The class given is cell-based. Summed up: as §1
Experiment [4] concerns the target T1, Integrin alpha-4/beta-1. The experiment is described as follows: Inhibition of human recombinant sVCAM-1 binding to alpha4-beta1 integrin (VLA-4) in ELISA. In kind it is protein-complex assay. Background: In an ELISA, binding on a coated surface is turned into a signal by an enzyme label.

T1 sequence (P05556 whole entry): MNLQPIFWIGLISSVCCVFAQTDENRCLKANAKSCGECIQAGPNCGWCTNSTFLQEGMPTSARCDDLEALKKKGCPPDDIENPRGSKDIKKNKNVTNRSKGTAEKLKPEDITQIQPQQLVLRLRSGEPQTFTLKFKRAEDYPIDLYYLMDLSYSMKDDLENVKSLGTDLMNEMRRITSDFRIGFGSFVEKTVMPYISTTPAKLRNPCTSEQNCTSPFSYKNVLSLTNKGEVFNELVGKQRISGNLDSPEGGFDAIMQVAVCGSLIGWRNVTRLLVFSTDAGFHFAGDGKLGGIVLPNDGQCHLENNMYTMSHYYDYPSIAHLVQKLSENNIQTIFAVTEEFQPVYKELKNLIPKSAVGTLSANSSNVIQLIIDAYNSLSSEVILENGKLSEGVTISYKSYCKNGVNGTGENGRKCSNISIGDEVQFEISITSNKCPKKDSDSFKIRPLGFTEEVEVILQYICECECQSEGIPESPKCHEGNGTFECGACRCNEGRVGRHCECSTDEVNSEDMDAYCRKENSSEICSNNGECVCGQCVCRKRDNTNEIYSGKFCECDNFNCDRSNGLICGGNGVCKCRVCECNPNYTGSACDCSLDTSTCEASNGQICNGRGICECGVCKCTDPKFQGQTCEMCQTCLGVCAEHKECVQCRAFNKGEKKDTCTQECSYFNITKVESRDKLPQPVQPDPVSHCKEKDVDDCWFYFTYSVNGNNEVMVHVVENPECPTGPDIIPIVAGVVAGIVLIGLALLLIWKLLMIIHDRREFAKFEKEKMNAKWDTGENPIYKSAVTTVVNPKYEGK
T1 sequence (P13612 whole entry): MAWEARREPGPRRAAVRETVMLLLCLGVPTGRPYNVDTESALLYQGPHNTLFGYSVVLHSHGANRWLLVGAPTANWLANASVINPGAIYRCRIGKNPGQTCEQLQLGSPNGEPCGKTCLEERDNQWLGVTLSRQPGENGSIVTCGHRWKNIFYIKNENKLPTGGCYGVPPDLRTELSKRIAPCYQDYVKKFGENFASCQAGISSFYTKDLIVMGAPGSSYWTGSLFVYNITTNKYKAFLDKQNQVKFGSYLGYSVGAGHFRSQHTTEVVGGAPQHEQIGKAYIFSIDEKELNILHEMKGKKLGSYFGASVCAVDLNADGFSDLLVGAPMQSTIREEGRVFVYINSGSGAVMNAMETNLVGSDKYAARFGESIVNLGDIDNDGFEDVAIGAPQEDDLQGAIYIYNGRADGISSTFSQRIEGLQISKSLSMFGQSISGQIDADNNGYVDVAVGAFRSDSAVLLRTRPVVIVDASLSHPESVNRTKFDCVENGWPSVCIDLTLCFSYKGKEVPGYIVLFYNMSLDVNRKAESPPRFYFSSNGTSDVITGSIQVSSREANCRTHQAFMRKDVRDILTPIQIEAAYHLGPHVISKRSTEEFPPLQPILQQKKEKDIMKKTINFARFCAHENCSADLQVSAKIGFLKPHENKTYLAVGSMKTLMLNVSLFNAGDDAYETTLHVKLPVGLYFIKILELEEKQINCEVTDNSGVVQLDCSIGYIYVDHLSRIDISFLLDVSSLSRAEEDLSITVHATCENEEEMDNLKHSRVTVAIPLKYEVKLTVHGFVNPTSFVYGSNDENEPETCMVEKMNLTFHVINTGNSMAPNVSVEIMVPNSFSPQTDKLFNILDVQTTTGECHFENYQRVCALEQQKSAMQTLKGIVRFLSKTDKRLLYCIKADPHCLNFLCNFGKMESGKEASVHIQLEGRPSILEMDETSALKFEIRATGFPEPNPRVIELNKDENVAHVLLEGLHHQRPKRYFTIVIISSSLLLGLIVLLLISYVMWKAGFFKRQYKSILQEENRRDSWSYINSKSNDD

Regarding `Cc1ccccc1NC(=O)Nc1ccc(CC(=O)N[C@@H](CC(C)C)c2cc(-c3cccc(C(=O)O)c3)on2)cc1`, in experiment [1], the IC50 entry was “Not Active”. On to `Cc1ccccc1NC(=O)Nc1ccc(CC(=O)N[C@@H](CC(C)C)C2=NOC(CCC(=O)O)C2)cc1` (stereo partly drawn), for which the values for the IC50 in experiment [2] and in experiment [3] were 495 nM and 88 nM, respectively. In the same order, the values of `Cc1ccccc1NC(=O)Nc1ccc(CC(=O)N[C@@H](CC(C)C)c2cc(CCC(=O)O)on2)cc1` are 143 nM and 27 nM. With `Cc1ccccc1NC(=O)Nc1ccc(CC(=O)N[C@@H](CC(C)C)c2ncc(CCC(=O)O)s2)cc1`, the concentration for half-maximal inhibition (IC50) in experiment [2] was found to be 180 nM; in experiment [3], 16 nM. For `Cc1ccccc1NC(=O)Nc1ccc(CC(=O)N[C@@H](CC(C)C)c2ncc(CC(=O)O)s2)cc1`, inhibition in experiment [3] was half-maximal at 2400 nM (IC50). Take `Cc1ccccc1NC(=O)Nc1ccc(CC(=O)N[C@@H](CC(C)C)c2ncc(CCC(=O)O)o2)cc1`: the figures for the half-maximal inhibitory concentration (IC50) in experiment [2] and in experiment [3] were 171 nM and 45 nM, respectively.

In the case of `COc1cc(CC(=O)N[C@@H](CC(C)C)c2cc(CCC(=O)O)on2)ccc1NC(=O)Nc1ccccc1C`, the IC50 worked out at 1 nM in experiment [2] and 0.69 nM in experiment [3].

`Cc1ccccc1NC(=O)Nc1ccc(CC(=O)N[C@@H](CC(C)C)c2ncc(CCC(N)=O)s2)cc1`: the 50% inhibitory concentration (IC50) result in experiment [4] was “Not Active”. Regarding `Cc1ccccc1NC(=O)Nc1ccc(CC(=O)N[C@@H](CC(C)C)C2=NOC(CCC(=O)O)(CCC(=O)O)C2)cc1`, the IC50 was determined as 347 nM in experiment [2] and 67 nM in experiment [3].

As for `Cc1ccccc1NC(=O)Nc1ccc(CC(=O)N[C@@H](CC(C)C)c2nc(CCC(=O)O)cs2)cc1`, it took 2040 nM to reach half-maximal inhibition in experiment [3] (IC50). Regarding `Cc1ccccc1NC(=O)Nc1ccc(CC(=O)N[C@@H](CC(C)C)c2cc(CCCC(=O)O)on2)cc1`, the IC50 in experiment [3] is 1800 nM. For the molecule `Cc1ccccc1NC(=O)Nc1ccc(CC(=O)N[C@@H](CC(C)C)c2cc(-c3ccccc3C(=O)O)on2)cc1`, the IC50 entry in experiment [1] was “Not Active”.
